core dimer inh: blocks dimerization of HCV core protein. inhibition, % at 5 µM. 0.33% of 300,000 active. AID 1899. TR-FRET GST/Flag-core106 dimerization, 1536-well;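 active means inhibition above the mean of all tested compounds plus 3 SD, set per screening campaign, cut at about 45% in these data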
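System: GST/Flag-tagged HCV core106 proteins. Incubation: compound-protein-antibody incubation 4 h at 22.5 °C. Technique: HTRF with 340 nm excitation, 617/671 nm emission. Medium: KF-containing HEPES buffer, pH 7.45, DTT, CHAPS, BSA. Read-out: inhibition (%) from 671 over 617 nm ratio. Also added: Eu(K)-anti-GST 90 ng/mL plus XL665-anti-Flag 1 µg/mL.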
ZTA counter: ZTA (EBV) inhibition in EBNA-1 counter-screen; inhibition, % at 11 µM; 0.15% of 320,000 active; P03206; ZTA-DNA binding, fluorescence polarization; in the data active means inhibition above about 33%
Target sequence (P03206 whole entry, looked up): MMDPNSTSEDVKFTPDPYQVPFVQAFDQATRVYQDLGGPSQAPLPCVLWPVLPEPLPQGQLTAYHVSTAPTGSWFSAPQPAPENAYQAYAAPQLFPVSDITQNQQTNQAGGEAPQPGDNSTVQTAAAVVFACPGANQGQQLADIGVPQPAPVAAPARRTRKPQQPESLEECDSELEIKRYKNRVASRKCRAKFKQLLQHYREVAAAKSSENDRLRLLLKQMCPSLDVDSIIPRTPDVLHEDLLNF
EBNA-1 inh: blocks EBNA-1 binding to DNA; inhibition, % at 14.8 µM; EBNA-1 DNA binding, fluorescence polarization; AID 1950; 0.34% of 300,000 active; in the data active means inhibition above about 28%
HCV NS3 hel inh: blocks Hepatitis C virus NS3 helicase unwinding. NS3 helicase DNA unwinding, Cy5 molecular beacon fluorescence. inhibition, % at 10.9 µM. 0.56% of 290,000 active;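 active means inhibition above the mean of all tested compounds plus 3 SD, set per campaign, cut at about 35% in these data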
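Control set: DMSO versus 110 µM thioflavine S; Material: NS3 helicase fragment of HCV; Measured by: Cy5 fluorescence at 0 and 60 min, beacon hairpin quenching; Read-out basis: percent inhibition from t60/t0 fluorescence ratio; Times: reaction time 60 min, 25 °C; Repeats: single replicate; Compound dosing: single dose, 10.9 µM nominal final, DMSO 0.8% final.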
PP1 inh: PP1-alpha (human) inhibition in PP5 counter-screen | P62136 | purified PP1alpha, OMFP fluorescence | inhibition, % at 6.7 µM | 0.9% of 320,000 active | AID 2235;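 active means inhibition above the mean inhibition of all tested compounds plus 3 SD, computed separately for each screening campaign, cut at about 15% in these data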
EBNA-1 inh conf: EBNA-1 (EBV) inhibition, confirmation. shares compounds with EBNA-1 inh. inhibition, % at 14.8 µM. Recombinant EBNA-1 DBD, Cy5-DNA fluorescence polarization. 35% of 830 active. AID 2292;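 active means mean inhibition across replicates above a set limit taken from the earlier primary screen, cut at about 28% in these data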
ZTA DNA inh trip: counter-screen for EBNA-1 inhibitors: Epstein-Barr virus ZTA inhibitors, triplicate. shares compounds with EBNA-1 inh. Zta-ZRE DNA binding, Cy5 fluorescence polarization. inhibition, % at 11.1 µM. 830 tested, under 10 active. AID 2328;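 active means mean inhibition over triplicates above a set limit taken from the primary EBNA-1 screen, cut at about 37% in these data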;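 further: purified full length Zta protein with Cy5 labeled ZRE DNA probe; inhibitors lower polarization by freeing the labeled DNA probe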
Hits are given with their value; 0 = inactive; - = no result given. A selection: hits, their analogues and other compounds. The true share with any hit is near 1.9%.

SMILES | core dimer inh | ZTA counter | EBNA-1 inh | HCV NS3 hel inh | PP1 inh | EBNA-1 inh conf | ZTA DNA inh trip
CC(C)C(NS(=O)(=O)c1cccc2nsnc12)C(=O)NC1CCCCC1C (stereo not given) | 0 | 0 | 0 | 0 | 0 | - | -
CC12CCC(=O)N1C(C(=O)NNC(=O)c1ccccc1)CS2 (stereo not given) | 0 | 0 | 0 | - | 0 | - | -
COc1ccc(/C=C/C(=O)Nc2ccccc2C(F)(F)F)cc1 | 0 | 0 | 32 | 0 | 0 | 0 | 0
O=[N+]([O-])c1ccc(N2CCN(S(=O)(=O)c3ccccc3)CC2)cc1NCc1cccnc1 | 0 | 0 | 0 | 0 | 0 | - | -
N#CC(c1ccc(O)cc1)c1ncc(C(F)(F)F)cc1Cl (stereo not given) | 0 | 0 | 0 | 0 | 0 | - | -
O=c1cc(-c2ccccc2)nc2cc(-c3ccc(F)cc3)[nH]n12 | 0 | 0 | 0 | - | 0 | - | -
Cc1ccc(-c2nn3c(-c4ccco4)nnc3c3ccccc23)cc1S(=O)(=O)NCC1CCCO1 (stereo not given) | 0 | 0 | 86 | 0 | 0 | 0 | 0
N#CCC(=N)N1CCN(c2cccc(Cl)c2)CC1 | 0 | 0 | 45 | 0 | 0 | 0 | 0
O=C(CC1S/C(=N/N=C/c2cccs2)NC1=O)Nc1ccc(Cl)c(Cl)c1 (stereo not given) | 0 | 0 | 0 | 0 | 0 | - | -
Nc1c(C(=O)Nc2ccc3c(c2)OCCO3)nnn1Cc1cccc(F)c1 | 0 | 0 | 35 | - | 0 | 87 | 0
Cc1ccc(S(=O)(=O)NCCC(=O)N2CCC(C)CC2)cc1 | - | 0 | - | - | 0 | - | -
CCn1c2ccccc2c2cc(NC(=O)COC(=O)c3ccccc3F)ccc21 | 0 | 0 | 37 | 0 | 0 | 0 | 0
O=C(OCCN1C(=O)c2ccccc2C1=O)c1ccccc1 | 0 | 0 | 46.2 | 0 | 0 | 0 | 0
CCOC(=O)C(C)(C)Oc1cccc2c1S(=O)(=O)c1ccccc1-2 | 0 | 0 | 0 | - | 0 | - | -
CCOc1ccc2nc(NCCNC(=O)Nc3ccccc3)c(C#N)cc2c1 | 0 | 0 | 34.1 | 0 | 0 | 0 | 0
Cn1nccc1C(=O)N1CCCC(C(=O)c2cccc3ccccc23)C1 (stereo not given) | 0 | 0 | 40 | 0 | 0 | 0 | 0
CC1(C)Cc2c(sc3[nH]c(=S)n(Cc4ccco4)c(=O)c23)CO1 | 0 | 0 | 0 | 0 | 0 | - | -
COc1cc2[nH]c(=O)c(C(=O)NCc3ccccc3Cl)c(O)c2cc1OC | - | - | - | 0 | - | - | -
CCn1c(SCC(=O)Nc2ccc(C(C)=O)cc2)nc2c([nH]c3ccccc32)c1=O | 0 | 0 | 39 | 0 | 0 | 0 | 0
CCc1c(C)sc(NC(=O)c2ccco2)c1C#N | - | - | - | 0 | - | - | -
COc1ccc(S(=O)(=O)N2CCOCC2)cc1NC(=O)c1ccccc1C | 0 | 0 | 0 | 0 | 0 | - | -
COC(=O)c1cc(-c2ccc(Cl)cc2)n(-c2ccc(S(N)(=O)=O)cc2)n1 | 0 | 0 | 0 | 0 | 0 | - | -
CCOc1ccc(OCC(O)CNC2CCN(Cc3ccccc3)CC2)cc1 (stereo not given) | 0 | 0 | 0 | 0 | 0 | - | -
O=C(Cn1nc(-c2ccc3c(c2)OCCO3)ccc1=O)Nc1cccc(NC(=O)c2ccccn2)c1 | 0 | 0 | 41 | 0 | 0 | 43 | 0
COc1ccc(/C(C)=N/NC(=O)Cn2nc([N+](=O)[O-])cc2C)cc1 | 0 | 0 | 0 | 0 | 0 | - | -
SMILES | core dimer inh | ZTA counter | EBNA-1 inh | HCV NS3 hel inh | PP1 inh | EBNA-1 inh conf | ZTA DNA inh trip
CCOC(=O)C1CCN(Cc2ccc(Cl)c(Cl)c2)CC1 | 0 | 0 | 45.5 | 0 | 0 | 0 | 0
CC(=O)Nc1cccc(NC(=O)Cc2cccs2)c1 | 0 | 0 | 0 | 0 | 0 | - | -
O=C(Cn1cnc2c(nnn2Cc2ccc(Cl)cc2)c1=O)OCc1ccccc1 | 0 | 0 | 29.9 | 0 | 0 | 0 | 0
COc1ccc(-c2cc(C(=O)Nc3c(C)nn(Cc4ccccc4Cl)c3C)no2)cc1 | 0 | 0 | 49 | 0 | 0 | 41 | 0
Cc1sc2ncn(CC(=O)NC3CCCCC3)c(=O)c2c1C | - | 0 | - | - | 0 | - | -
CCOc1ccc2nc(SCC(=O)NNC(=O)c3ccco3)c(C)cc2c1 | 0 | 0 | 57 | 0 | 0 | 42 | 0
